# Only a selection was taken, and hits are over-represented in it overall.
# GASC1 inh: inhibitors of GASC-1 (KDM4C) histone demethylase, primary screen, biochemical, single concentration HTS | 96,000 compounds, 0.15% hits | GST-KDM4C 2-372, H3K9me3 peptide, LANCE TR-FRET | Lysine-specific demethylase 4C (Homo sapiens), Q9H3R0 | inhibition, % at 12.5 µM;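 active = mean replicate inhibition above about 25%, with at least 55% of replicates also reaching it, limit read from the data, passing the limit was not always enough; inconclusive = only one of those two conditions met; inactive = neither condition met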
#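 Material: GST-tagged GASC-1 (JMJD2C) catalytic fragment, aa 2-372. Input: enzyme final amount 10 nM. Medium: HEPES buffer, pH 7.5, plus ascorbate. Reagent: H3K9me3 peptide substrate, Fe(II), 2-oxoglutarate. Doses: single dose. Times: reaction 30 min RT, detection step 1 h RT. Measured by: LANCE TR-FRET. Evaluation: Fall in 671/618 emission ratio as inhibition.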
# IDH1 mut inh: inhibitors of IDH1 R132H reductase, primary screen, biochemical, plate reader, single point; AID 624101, 2012; 70,000 compounds, 0.18% hits; inhibition, % at 10 µM; diaphorase/resazurin fluorescence, 60 min; Isocitrate dehydrogenase [NADP] cytoplasmic (Homo sapiens), O75874; in the data active = inhibition above about 34%; inconclusive = no clear call, values can overlap the other calls; inactive = below about 11%;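 also: 0% = DMSO and 100% = no enzyme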
# Target sequence (O75874 whole entry R132H): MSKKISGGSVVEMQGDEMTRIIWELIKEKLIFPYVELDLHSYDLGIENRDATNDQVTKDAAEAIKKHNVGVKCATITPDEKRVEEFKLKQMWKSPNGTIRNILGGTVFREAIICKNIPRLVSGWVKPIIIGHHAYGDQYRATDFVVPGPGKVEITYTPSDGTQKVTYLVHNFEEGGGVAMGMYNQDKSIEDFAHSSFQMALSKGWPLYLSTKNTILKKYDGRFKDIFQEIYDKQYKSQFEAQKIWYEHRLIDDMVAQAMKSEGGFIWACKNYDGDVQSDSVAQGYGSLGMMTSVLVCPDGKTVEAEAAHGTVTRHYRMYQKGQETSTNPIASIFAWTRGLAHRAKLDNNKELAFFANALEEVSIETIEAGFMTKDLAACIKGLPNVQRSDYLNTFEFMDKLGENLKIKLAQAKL
# T cruzi growth-1: T. cruzi intracellular proliferation inhibitors, primary screen, cell-based, beta-gal Tulahuen parasites, NIH3T3 host, luminescence | T. cruzi beta-gal in NIH3T3, GalScreen luminescence, 90 h | inhibition, % at 8.34 µM | 77,000 compounds, 5.9% hits;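 active = mean inhibition above about 93%, with at least 55% of replicates each passing it, limit read from the data, passing the limit was not always enough; inconclusive = only one of those two conditions holds; inactive = neither condition holds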
# T cruzi growth-2: T. cruzi intracellular proliferation inhibitors, confirmation, cell-based, NIH3T3 host, beta-gal parasite, luminescence, cherry-pick | shares compounds with T cruzi growth-1 | T. cruzi beta-gal in NIH3T3, GalScreen luminescence, 90 h | inhibition, % at 8.35 µM | 5,600 compounds, 72% hits | AID 651739, 2012;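 active = mean replicate inhibition above about 95% and at least 55% of replicates individually reaching it, limit read from the data; inconclusive = only one of the two criteria is met; inactive = neither criterion is met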
# T cruzi growth-3: inhibitors of intracellular T. cruzi replication, confirmation, NIH3T3 host cells, beta-gal parasites, cherry-pick, set 2. shares compounds with T cruzi growth-1. T. cruzi beta-gal in NIH3T3, GalScreen luminescence, 90 h. inhibition, % at 2.09 µM. 5,600 compounds, 21% hits. AID 651740, 2012;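 active = mean inhibition above about 95%, with at least 55% of replicates also reaching it, limit read from the data; inconclusive = meets just one of the two conditions; inactive = meets neither condition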;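 also: plate controls were neutral control median for no effect and positive control median for full effect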
# NIH3T3 tox: cytotoxicity in mouse NIH/3T3 fibroblasts, confirmation, cytotoxicity control for T. cruzi proliferation inhibitor project, cell-based, cherry-pick, single point; shares compounds with T cruzi growth-1; NIH/3T3 viability, CellTiter-Glo ATP luminescence, 90 h; cytotoxicity (signal decrease), % at 8.35 µM; 5,600 compounds, 14% hits; AID 651742, 2012;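 active = mean signal decrease across replicates above about 35% based on untreated-well scatter, with enough replicates individually passing, limit read from the data; inconclusive = no rule stated though some were filed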;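 also: 0% = median of neutral control wells and 100% = median of positive control wells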
# NIH3T3 tox 2: NIH/3T3 fibroblast cytotoxicity, confirmation, cytotoxicity control, cell-based, cherry-pick, single point, set 2. shares compounds with T cruzi growth-1. NIH/3T3 viability, CellTiter-Glo ATP luminescence, 90 h. inhibition, % at 24.9 µM. 5,600 compounds, 56% hits. AID 651744, 2012;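 active = mean loss of cell viability signal at or above a set limit, and enough replicates individually reaching it; inconclusive = meets only the mean limit or only the replicate share; inactive = meets neither condition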;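 also: 0% = median of neutral control wells and 100% = median of positive control wells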
# Active calls of the source: *; ? = inconclusive; . = no result given.
SMILES,GASC1 inh,IDH1 mut inh,T cruzi growth-1,T cruzi growth-2,T cruzi growth-3,NIH3T3 tox,NIH3T3 tox 2
O=C(c1cccnc1)N1C[C@H]2[C@@H](c3ccccc31)[C@@H](CO)N2C(=O)CN1CCOCC1,-1,.,45,.,.,.,.
Cc1ccc(S(=O)(=O)N(C)C[C@H]2Oc3ncc(-c4ccccc4)cc3C(=O)N([C@@H](C)CO)C[C@@H]2C)cc1,-1,-1,60,.,.,.,.
O=C(C[C@@H]1CC[C@H](NC(=O)Nc2ccc3c(c2)OCO3)[C@H](CO)O1)NCCCN1CCOCC1,-1,0,-13,.,.,.,.
C[C@H](CO)N1C[C@H](C)[C@H](CN(C)S(=O)(=O)c2cccs2)OCCCC[C@H](C)Oc2ccc(NC(=O)Nc3ccc4c(c3)OCO4)cc2C1=O,14,1,86*,106*,53,16,27*
COCC(=O)N1[C@H](C#N)[C@H](c2ccccc2C2=CCCC2)[C@H]1CO,-1,.,.,.,.,.,.
N#C[C@@H]1[C@@H](c2ccc(-c3ccncc3)cc2)[C@@H](CO)N1C(=O)Cc1ccccc1,0,.,?,-3,-125,27,28*
CCc1cnc(N2[C@H](C#N)[C@@H](c3ccc(C4=CCCCC4)cc3)[C@@H]2CO)s1,0,.,86,.,.,.,.
C[C@H]1CN([C@@H](C)CO)S(=O)(=O)c2ccc(C#Cc3ccc(F)cc3)cc2O[C@@H]1CN(C)S(=O)(=O)c1ccc(F)cc1,2,0,?,95*,113*,33,68*
O=C(NC1CCCC1)N1CC(=O)N2[C@H](C1)[C@@H](c1ccc(/C=C/c3ccccc3)cc1)[C@@H]2CO,-2,.,.,.,.,.,.
O=C(C[C@@H]1C[C@H]2c3cc(NC(=O)c4ccc5c(c4)OCO5)ccc3O[C@H]2[C@@H](CO)O1)NCc1ccc(Oc2ccccc2)cc1,-1,0,120*,75,6,45*,94*
COc1cccc(S(=O)(=O)N2CCCCN3[C@H](CO)[C@@H](c4ccc(C#CC(C)C)cc4)[C@@H]3C2)c1,0,.,?,99*,83,7,55*
C[C@@H]1CN([C@@H](C)CO)C(=O)c2cc(NS(=O)(=O)c3ccc(Cl)cc3)ccc2O[C@@H]1CN(C)S(=O)(=O)c1cccs1,-1,1,72,.,.,.,.
O=C(C[C@@H]1C=C[C@H](NC(=O)C2CCOCC2)[C@H](CO)O1)Nc1ccc(-c2ccccc2)cc1,-1,0,32,.,.,.,.
COc1ccc(NC(=O)Nc2ccc3c(c2)OC[C@@H](C)NC[C@H](C)[C@H](OC)CN(C)C3=O)cc1,5,.,.,.,.,.,.
COc1ccc(-c2ccc3c(c2)O[C@H](CN(C)CC2CCOCC2)[C@@H](C)CN([C@@H](C)CO)S3(=O)=O)cc1,-2,-4,41,.,.,.,.
CN1c2ccc(-c3cccc(F)c3)cc2[C@@H]2[C@@H](CCN2C(=O)C2CCOCC2)[C@H]1CO,1,.,59,.,.,.,.
Cc1cccc(S(=O)(=O)N2CCCCN3[C@H](CO)[C@H](c4ccc(C#CC(C)C)cc4)[C@H]3C2)c1,0,.,69,.,.,.,.
COc1ccc(S(=O)(=O)Nc2ccc3c(c2)C(=O)N([C@H](C)CO)C[C@H](C)[C@H](CN(C)S(=O)(=O)c2ccc(F)cc2)OCCCC[C@H](C)O3)cc1,-2,0,80,.,.,.,.
COCC(=O)N1CCCCN2[C@H](CO)[C@@H](c3ccc(C#Cc4ccccc4)cc3)[C@H]2C1,0,.,36,.,.,.,.
C[C@@H]1CN([C@@H](C)CO)S(=O)(=O)c2ccc(C#Cc3ccc(F)cc3)cc2O[C@@H]1CN(C)S(=O)(=O)c1ccc(F)cc1,0,.,114*,106*,115*,26,43*
C[C@H](CO)N1C[C@H](C)[C@@H](CN(C)S(=O)(=O)c2ccc(F)cc2)OCCCC[C@H](C)Oc2ccc(NC(=O)Nc3ccc(F)cc3)cc2C1=O,0,2,100*,108*,73,14,10
CN1c2ccc(-c3cccc(C#N)c3)cc2[C@@H]2[C@@H](CCN2S(=O)(=O)c2ccc(F)cc2)[C@@H]1CO,-4,.,105*,94,78,45*,22
C[C@@H]1CCCCO[C@H](CN(C)Cc2ccc3c(c2)OCO3)[C@H](C)CN([C@H](C)CO)C(=O)c2cc(NC(=O)Nc3cccc4ccccc34)ccc2O1,-3,.,136*,107*,118*,?,94*
C[C@@H]1CN([C@@H](C)CO)C(=O)c2cc(N(C)C)ccc2O[C@H]1CN(C)C(=O)Nc1cccc2ccccc12,1,3,-14,.,.,.,.
C[C@@H]1CN([C@@H](C)CO)C(=O)c2cccc(NC(=O)c3nc4ccccc4s3)c2O[C@H]1CN(C)Cc1ccccc1,3,0,69,.,.,.,.
C[C@@H]1CN([C@H](C)CO)C(=O)c2cc(NS(=O)(=O)c3ccc(Cl)cc3)ccc2O[C@@H]1CN(C)Cc1ccc(C(=O)Nc2ccccc2N)cc1,8,0,?,76,55,-6,46*
Cc1noc(C)c1NC(=O)N1C[C@H](O)COC[C@H]2O[C@H](CC(=O)NCC3CC3)CC[C@@H]21,3,.,-47,.,.,.,.
Cn1cnc(S(=O)(=O)N2CCCCN3[C@H](C2)[C@H](c2ccc(-c4ccc(F)cc4)cc2)[C@@H]3CO)c1,-1,.,48,.,.,.,.
C[C@H]1CCCCO[C@@H](CN(C)C(=O)c2ccncc2)[C@@H](C)CN([C@@H](C)CO)C(=O)c2cc(NC(=O)C3CCCCC3)ccc2O1,1,.,10,.,.,.,.
C[C@@H]1CCCCO[C@@H](CN(C)C(=O)Nc2ccc(C(F)(F)F)cc2)[C@H](C)CN([C@@H](C)CO)C(=O)c2cc(NC(=O)Nc3ccc(F)cc3)ccc2O1,1,.,106*,101*,103*,-10,3

# Compound activity as filed in PubChem.
